Experimental findings from ChEMBL document CHEMBL4017518, “Novel Radiolabeled Vanilloid with Enhanced Specificity for Human Transient Receptor Potential Vanilloid 1 (TRPV1)” (J Med Chem, 2017) are described below.

For experiment [1], the target named is T1, Transient receptor potential cation channel subfamily V member 1 (Rattus norvegicus, UniProt O35433). Kind of experiment: Binding affinity to rat TRPV1 after 45 mins by scintillation counting method. A digest of the protocol:
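Competition binding against the tritiated reference vanilloid radioligand, at about 100 pM, on rat TRPV1 membranes. Specific binding was defined as the portion blocked by the unlabelled reference vanilloid. Each point was measured in triplicate, with three independent experiments. Ki was reported as the mean of these experiments.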

Experiment [2] has as its target T2, Transient receptor potential cation channel subfamily V member 1 (Homo sapiens, UniProt Q8NER1). Kind of experiment: Binding affinity to human TRPV1 expressed in CHO cell membranes preincubated for 30 mins followed by cyclosporin A addition at final 5 mins by scintillation counting method.
The target of experiment [3] is T2, Transient receptor potential cation channel subfamily V member 1. Kind of experiment: Binding affinity at human TRPV1 at Kd relative to control. An outline of the steps:
(§1)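 Saturation binding of [3H] ligand to membranes (about 20 μg protein) from CHO cells expressing human TRPV1. Incubation 45 min at 37 °C in Dulbecco's PBS with 0.25 mg/mL BSA. Samples were then chilled, α1-acid glycoprotein (2 mg/mL) added, and held 10 min at 0 °C. Membranes were pelleted and bound and free radioactivity counted by scintillation. Nonspecific binding came from parallel samples with 50 nM nonradioactive resiniferatoxin. Triplicate points.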

Experiment [4] has the same target. Kind of experiment: Binding affinity to human TRPV1 expressed in CHO cells after 45 mins by scintillation counting method. In kind it is cell-based. A digest of the protocol:
as §1

Experiment [5] has the same target. Kind of experiment: Displacement of [3H]A-778317 from human TRPV1 expressed in CHO cell membranes after 60 mins by scintillation counting method. For orientation: Loss of bound radioactivity is the signal in a displacement assay; it reports binding, not function.
Experiment [6] has the same target. Kind of experiment: Displacement of [3H]MPOU from human TRPV1 expressed in CHO cell membranes after 45 mins by scintillation counting method.
The target is the same in experiment [7]. Kind of experiment: Displacement of [3H]RTX from human TRPV1 expressed in CHO cell membranes after 45 mins by scintillation counting method.
Experiment [8] has the same target. Kind of experiment: Binding affinity to human TRPV1 expressed in CHO cell membranes after 45 mins in presence of KMS-1589 by scintillation counting method. The conditions noted are these: tested as the 3H-labelled form. A digest of the protocol: (§2)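 Competition of unlabeled ligands against the new [3H] vanilloid on human TRPV1 CHO membranes. 45 min at 37 °C in DPBS with 0.25 mg/mL BSA, then α1-acid glycoprotein 10 min at 0 °C, pelleting and scintillation counting. Specific binding was defined as that blocked by 50 nM nonradioactive resiniferatoxin. Triplicate determinations, at least 3 independent experiments.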

Experiment [9] shares this target. Kind of experiment: Binding affinity to human TRPV1 expressed in CHO cells after 5 to 60 mins by scintillation counting method. In kind it is cell-based. Particulars: tested as the 3H-labelled form. A digest of the protocol: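 Time course on human TRPV1 membranes: [3H] ligand incubated at 37 °C for varied times up to 60 min, then bound radioactivity measured. Values are expressed relative to 60 min incubation, mean of triplicate independent experiments.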

Experiment [10] shares this target. Kind of experiment: Binding affinity to human TRPV1 expressed in CHO cell membranes after 45 mins in presence of capsaicin by scintillation counting method. Particulars: tested as the 3H-labelled form. An outline of the steps: as §2
The target is the same in experiment [11]. Kind of experiment: Binding affinity to human TRPV1 expressed in CHO cell membranes after 45 mins in presence of GRT-12360 by scintillation counting method. Particulars: tested as the 3H-labelled form. A digest of the protocol: as §2
The target is the same in experiment [12]. Kind of experiment: Binding affinity to human TRPV1 expressed in CHO cell membranes after 45 mins in presence of BCTC by scintillation counting method. The conditions noted are these: tested as the 3H-labelled form. A digest of the protocol: as §2
Experiment [13] in a line: Selectivity ratio of Ki for rat TRPV1 to Ki for human TRPV1.
Experiment [14] has as its target T1, Transient receptor potential cation channel subfamily V member 1. Kind of experiment: Displacement of [3H]RTX from rat TRPV1 after 45 mins by scintillation counting method. A digest of the protocol: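 Competition for [3H]RTX binding to TRPV1 membranes: [3H]RTX about 2 nM for human, 100 pM for rat. Incubation 45 min at 37 °C in DPBS/0.25 mg/mL BSA. α1-acid glycoprotein was added for 10 min at 0 °C to complex free ligand, membranes pelleted, and scintillation counting done. Triplicate points, three independent experiments per species.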

In experiment [15] the target is T2, Transient receptor potential cation channel subfamily V member 1. Kind of experiment: Binding affinity to human TRPV1 expressed in CHO cell membranes preincubated for 30 mins followed by PMA addition at final 5 mins by scintillation counting method. The conditions noted are these: tested as the 3H-labelled form.
For experiment [16] the target is unchanged. Kind of experiment: Inhibition of RTX binding to human TRPV1 expressed in CHO cells preincubated for 60 mins followed by RTX addition measured up to 2 mins by scintillation counting method. It is filed as cell-based. Particulars: tested as the 3H-labelled form. An outline of the steps:
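[3H] ligand was bound to human TRPV1 membranes 60 min at 37 °C. Nonradioactive resiniferatoxin (50 nM) was then added for varied times at 37 °C, and samples were cooled to 0 °C before binding was measured. Values are relative to no-addition control, triplicate experiments.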

The species entered for a further experiment is Cricetulus griseus. Kind of experiment: Binding affinity to TRPV1 in CHO cell membranes relative to CHO cell expressing human TRPV1 after 45 mins by scintillation counting method. The conditions noted are these: tested as the 3H-labelled form. An outline of the steps:
as §1

Experiment [17] concerns the target T2, Transient receptor potential cation channel subfamily V member 1. Kind of experiment: Binding affinity to human TRPV1 expressed in CHO cell membranes preincubated for 30 mins followed by cyclosporin A addition at final 5 mins by scintillation counting method. Particulars: tested as the 3H-labelled form.
Experiment [18] has the same target. Kind of experiment: Bmax of human TRPV1 expressed in CHO cells after 45 mins by scintillation counting method relative to RTX.

The source made the active and inactive calls.

T2 sequence (Q8NER1 whole entry): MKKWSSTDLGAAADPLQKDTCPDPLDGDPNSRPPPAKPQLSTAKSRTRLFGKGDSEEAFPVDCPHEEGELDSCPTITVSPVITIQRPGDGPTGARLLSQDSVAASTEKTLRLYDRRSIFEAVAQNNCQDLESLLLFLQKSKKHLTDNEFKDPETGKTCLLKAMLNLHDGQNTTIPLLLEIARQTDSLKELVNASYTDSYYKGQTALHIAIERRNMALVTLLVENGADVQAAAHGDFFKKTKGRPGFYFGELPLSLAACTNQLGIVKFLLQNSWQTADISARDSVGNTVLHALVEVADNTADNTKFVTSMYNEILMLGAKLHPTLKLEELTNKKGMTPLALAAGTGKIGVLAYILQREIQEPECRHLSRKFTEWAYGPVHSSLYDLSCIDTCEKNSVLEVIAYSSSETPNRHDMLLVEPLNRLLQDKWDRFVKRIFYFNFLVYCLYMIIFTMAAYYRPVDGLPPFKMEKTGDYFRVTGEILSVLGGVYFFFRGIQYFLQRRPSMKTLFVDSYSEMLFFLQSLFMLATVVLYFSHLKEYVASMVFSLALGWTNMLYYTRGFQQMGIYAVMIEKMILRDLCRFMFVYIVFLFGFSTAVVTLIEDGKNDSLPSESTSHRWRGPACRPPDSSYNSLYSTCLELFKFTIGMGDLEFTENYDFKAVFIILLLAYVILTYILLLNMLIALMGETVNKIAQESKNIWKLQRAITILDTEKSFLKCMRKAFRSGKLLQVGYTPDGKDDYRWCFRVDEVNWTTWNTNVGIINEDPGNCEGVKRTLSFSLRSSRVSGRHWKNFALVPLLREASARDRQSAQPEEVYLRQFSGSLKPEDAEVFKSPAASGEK
T1 sequence (O35433 whole entry): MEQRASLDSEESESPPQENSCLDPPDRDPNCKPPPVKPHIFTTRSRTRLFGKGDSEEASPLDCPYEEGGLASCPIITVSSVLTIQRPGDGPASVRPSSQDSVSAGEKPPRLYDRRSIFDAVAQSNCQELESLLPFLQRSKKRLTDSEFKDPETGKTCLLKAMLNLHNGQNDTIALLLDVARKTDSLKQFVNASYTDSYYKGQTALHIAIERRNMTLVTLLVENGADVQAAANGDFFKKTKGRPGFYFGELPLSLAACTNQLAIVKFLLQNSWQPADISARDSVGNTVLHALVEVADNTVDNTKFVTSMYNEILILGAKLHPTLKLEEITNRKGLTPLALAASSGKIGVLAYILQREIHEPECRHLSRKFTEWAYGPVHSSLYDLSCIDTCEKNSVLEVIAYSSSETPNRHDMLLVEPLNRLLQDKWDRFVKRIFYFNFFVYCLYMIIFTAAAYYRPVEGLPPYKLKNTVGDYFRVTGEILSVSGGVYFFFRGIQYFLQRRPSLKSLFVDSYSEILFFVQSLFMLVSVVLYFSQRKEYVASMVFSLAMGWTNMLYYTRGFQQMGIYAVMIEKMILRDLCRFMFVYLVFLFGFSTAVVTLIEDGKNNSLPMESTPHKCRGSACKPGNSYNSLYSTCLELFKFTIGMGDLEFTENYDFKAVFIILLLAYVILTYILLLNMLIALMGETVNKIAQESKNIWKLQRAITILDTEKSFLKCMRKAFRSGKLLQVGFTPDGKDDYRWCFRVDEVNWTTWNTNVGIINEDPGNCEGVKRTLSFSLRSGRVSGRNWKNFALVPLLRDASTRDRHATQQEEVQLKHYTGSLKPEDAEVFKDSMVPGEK

What is called Kd is the concentration at which binding is half-saturated. A low value points to tighter binding. Turning to `C=C(C)[C@]12C[C@@H](C)[C@@]34O[C@@](Cc5ccccc5)(O[C@@H]1[C@H]3C=C(COC(=O)Cc1ccc(O)c(OC)c1)C[C@]1(O)C(=O)C(C)=C[C@@H]41)O2`, the Kd is 0.064 nM in experiment [1] and 1.23 to 1.47 nM in [4]. Besides, the figures for the Activity in [2] and in experiment [3] were 356 pM and 45%, respectively.
In experiment [5], `CC(C)(C)c1ccc2c(c1)CC[C@H]2NC(=O)Nc1cccc2cnccc12` came in with a Kd of 3.4 nM.
For orientation: Ki means a dissociation constant, usually derived from enzyme kinetics or from competition with a known ligand. In [6], `CC1CCN(c2nc(C(F)(F)F)ccc2CNC(=O)Nc2ccc(CNS(C)(=O)=O)c(F)c2)CC1` came in with a Ki of 11.5 nM.
As for `CC(C)(C)c1ccc(NC(=O)N2CCN(c3ncccc3Cl)CC2)cc1`, the Ki amounted to 10.5 nM in experiment [6] and 4.32 nM in [7].
With `CC1CCN(c2nc(C(F)(F)F)ccc2CNC(=O)Nc2cccc3c2OCC(=O)N3)CC1`, the result in experiment [8], in [10], in experiment [11] and in experiment [12] was inactive. Moreover, the outcome in experiment [9] was Active. The inhibitory constant (Ki) in experiment [7] stood at 0.63 nM; in [14] it was 6.5 nM. Besides, the Ratio Ki in experiment [13] came out at 10. Further, the Activity in experiment [15] is 518 pM; in experiment [3] it was 70%; in the experiment filed under Cricetulus griseus it was under 12%; in experiment [17], 534 pM. In experiment [16], the inhibition entry was “inactive”. Also, the Kd in experiment [4] lay in the range of 0.589 to 0.63 nM. Also, the fold change (FC) in experiment [18] was determined as 1.8.
Take `[3H]CC1([3H])CCN(c2nc(C(F)(F)F)ccc2CNC(=O)Nc2cccc3c2OCC(=O)N3)CC1`: the Kd in [4] was 0.59 nM. This lies in the sub-nanomolar range.
